Results taken from ChEMBL document CHEMBL3046033, “Design, synthesis, crystal structure analysis, and insecticidal evaluation of phenylazoneonicotinoids” (2011).

Legend:
Format in all cases: functional
Aphis craccivora [1] = assay: Insecticidal activity against Aphis craccivora (cowpea aphid) assessed as mortality at 125 mg/L after 24 hr by leaf-dip method
In short: (§1)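 Test solutions were made by dissolving compounds in N,N-dimethylformamide and diluting with water containing Triton X-100 (0.1 mg/L), giving a series of 500.0, 250.0 and 125.0 mg/L plus other concentrations for the cowpea aphid (Aphis craccivora) bioassay.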

Aphis craccivora [2] = assay: Insecticidal activity against Aphis craccivora (cowpea aphid) assessed as mortality at 250 mg/L after 24 hr by leaf-dip method; in short: as §1
Aphis craccivora [3] = assay: Insecticidal activity against Aphis craccivora (cowpea aphid) assessed as mortality at 500 mg/L after 24 hr by leaf-dip method; in short: as §1
Aphis craccivora [4] = assay: Insecticidal activity against Aphis craccivora (cowpea aphid) assessed as mortality after 24 hr by leaf-dip method; in short: as §1

COc1ccccc1/N=N/C(=C1/NCCN1Cc1ccc(Cl)nc1)[N+](=O)[O-]
mortality at 125 µg/mL (Aphis craccivora [1]): 35.5% | mortality at 250 µg/mL (Aphis craccivora [2]): 76% | mortality at 500 µg/mL (Aphis craccivora [3]): 91%

COc1cccc(OC)c1/N=N/C(=C1/NCCN1Cc1ccc(Cl)nc1)[N+](=O)[O-]
LC50 (Aphis craccivora [4]): 9.9 µM | mortality at 125 µg/mL (Aphis craccivora [1]): 100% | mortality at 250 µg/mL (Aphis craccivora [2]): 100% | mortality at 500 µg/mL (Aphis craccivora [3]): 100%

O=[N+]([O-])C(/N=N/c1ccc([N+](=O)[O-])cc1)=C1\NCCN1Cc1cnc(Cl)s1
mortality at 500 µg/mL (Aphis craccivora [3]): 12.1%

O=[N+]([O-])C(/N=N/c1c(Cl)cccc1Cl)=C1\NCCN1Cc1cnc(Cl)s1
mortality at 500 µg/mL (Aphis craccivora [3]): 18.2%

Cc1cccc(/N=N/C(=C2/NCCN2Cc2cnc(Cl)s2)[N+](=O)[O-])c1C
mortality at 500 µg/mL (Aphis craccivora [3]): 61.7%

Cc1cccc(C)c1/N=N/C(=C1/NCCN1Cc1cnc(Cl)s1)[N+](=O)[O-]
LC50 (Aphis craccivora [4]): 3.5 µM | mortality at 125 µg/mL (Aphis craccivora [1]): 100% | mortality at 250 µg/mL (Aphis craccivora [2]): 100% | mortality at 500 µg/mL (Aphis craccivora [3]): 100%

Cc1cc(C)c(/N=N/C(=C2/NCCN2Cc2cnc(Cl)s2)[N+](=O)[O-])c(C)c1
mortality at 125 µg/mL (Aphis craccivora [1]): 100% | mortality at 250 µg/mL (Aphis craccivora [2]): 100% | mortality at 500 µg/mL (Aphis craccivora [3]): 100%

CCc1cccc(CC)c1/N=N/C(=C1/NCCN1Cc1cnc(Cl)s1)[N+](=O)[O-]
LC50 (Aphis craccivora [4]): 11.8 µM | mortality at 125 µg/mL (Aphis craccivora [1]): 100% | mortality at 250 µg/mL (Aphis craccivora [2]): 100% | mortality at 500 µg/mL (Aphis craccivora [3]): 100%

COc1ccc(/N=N/C(=C2/NCCN2Cc2cnc(Cl)s2)[N+](=O)[O-])cc1
mortality at 500 µg/mL (Aphis craccivora [3]): 11.8%

COc1cccc(OC)c1/N=N/C(=C1/NCCN1Cc1cnc(Cl)s1)[N+](=O)[O-]
LC50 (Aphis craccivora [4]): 14.6 µM | mortality at 125 µg/mL (Aphis craccivora [1]): 100% | mortality at 250 µg/mL (Aphis craccivora [2]): 100% | mortality at 500 µg/mL (Aphis craccivora [3]): 100%

O=[N+]([O-])C(/N=N/c1ccccc1)=C1\NCCN1Cc1ccc(Cl)nc1
mortality at 500 µg/mL (Aphis craccivora [3]): 31.2%

O=[N+]([O-])C(/N=N/c1ccc(F)cc1)=C1\NCCN1Cc1ccc(Cl)nc1
LC50 (Aphis craccivora [4]): 37.2 µM | mortality at 125 µg/mL (Aphis craccivora [1]): 100% | mortality at 250 µg/mL (Aphis craccivora [2]): 100% | mortality at 500 µg/mL (Aphis craccivora [3]): 100%

O=[N+]([O-])C(/N=N/c1ccccc1F)=C1\NCCN1Cc1ccc(Cl)nc1
mortality at 500 µg/mL (Aphis craccivora [3]): 13%

O=[N+]([O-])C(/N=N/c1ccc(F)cc1F)=C1\NCCN1Cc1ccc(Cl)nc1
mortality at 500 µg/mL (Aphis craccivora [3]): 12.2%

O=[N+]([O-])C(/N=N/c1cccc(F)c1F)=C1\NCCN1Cc1ccc(Cl)nc1
mortality at 500 µg/mL (Aphis craccivora [3]): 25.1%

O=[N+]([O-])C(/N=N/c1ccc(F)c(Cl)c1)=C1\NCCN1Cc1ccc(Cl)nc1
mortality at 500 µg/mL (Aphis craccivora [3]): 8.6%

O=[N+]([O-])C(/N=N/c1ccccc1Cl)=C1\NCCN1Cc1ccc(Cl)nc1
mortality at 500 µg/mL (Aphis craccivora [3]): 7.1%

O=[N+]([O-])C(/N=N/c1c(Cl)cccc1Cl)=C1\NCCN1Cc1ccc(Cl)nc1
mortality at 500 µg/mL (Aphis craccivora [3]): 6.5%

O=[N+]([O-])C(/N=N/c1ccc(Br)cc1)=C1\NCCN1Cc1ccc(Cl)nc1
mortality at 500 µg/mL (Aphis craccivora [3]): 58.3%

O=[N+]([O-])C(/N=N/c1ccccc1I)=C1\NCCN1Cc1ccc(Cl)nc1
mortality at 500 µg/mL (Aphis craccivora [3]): 0%

O=[N+]([O-])C(/N=N/c1ccc([N+](=O)[O-])cc1)=C1\NCCN1Cc1ccc(Cl)nc1
mortality at 500 µg/mL (Aphis craccivora [3]): 4.7%

O=[N+]([O-])C(/N=N/c1ccccc1[N+](=O)[O-])=C1\NCCN1Cc1ccc(Cl)nc1
mortality at 500 µg/mL (Aphis craccivora [3]): 8.2%

Cc1ccccc1/N=N/C(=C1/NCCN1Cc1ccc(Cl)nc1)[N+](=O)[O-]
mortality at 500 µg/mL (Aphis craccivora [3]): 52.5%

Cc1ccc(/N=N/C(=C2/NCCN2Cc2ccc(Cl)nc2)[N+](=O)[O-])cc1
mortality at 500 µg/mL (Aphis craccivora [3]): 56.6%

Cc1ccc(/N=N/C(=C2/NCCN2Cc2ccc(Cl)nc2)[N+](=O)[O-])cc1C
mortality at 500 µg/mL (Aphis craccivora [3]): 19.7%

Cc1cccc(/N=N/C(=C2/NCCN2Cc2ccc(Cl)nc2)[N+](=O)[O-])c1C
mortality at 500 µg/mL (Aphis craccivora [3]): 73.3%

Cc1cccc(C)c1/N=N/C(=C1/NCCN1Cc1ccc(Cl)nc1)[N+](=O)[O-]
LC50 (Aphis craccivora [4]): 4.26 µM | mortality at 125 µg/mL (Aphis craccivora [1]): 100% | mortality at 250 µg/mL (Aphis craccivora [2]): 100% | mortality at 500 µg/mL (Aphis craccivora [3]): 100%

Cc1cc(C)c(/N=N/C(=C2/NCCN2Cc2ccc(Cl)nc2)[N+](=O)[O-])c(C)c1
LC50 (Aphis craccivora [4]): 4.99 µM | mortality at 125 µg/mL (Aphis craccivora [1]): 100% | mortality at 250 µg/mL (Aphis craccivora [2]): 100% | mortality at 500 µg/mL (Aphis craccivora [3]): 100%

Cc1cc(C(F)(C(F)(F)F)C(F)(F)F)cc(C)c1/N=N/C(=C1/NCCN1Cc1ccc(Cl)nc1)[N+](=O)[O-]
mortality at 500 µg/mL (Aphis craccivora [3]): 12.2%

CCc1cccc(C)c1/N=N/C(=C1/NCCN1Cc1ccc(Cl)nc1)[N+](=O)[O-]
LC50 (Aphis craccivora [4]): 3.74 µM | mortality at 125 µg/mL (Aphis craccivora [1]): 100% | mortality at 250 µg/mL (Aphis craccivora [2]): 100% | mortality at 500 µg/mL (Aphis craccivora [3]): 100%

CCc1cccc(CC)c1/N=N/C(=C1/NCCN1Cc1ccc(Cl)nc1)[N+](=O)[O-]
LC50 (Aphis craccivora [4]): 2.8 µM | mortality at 125 µg/mL (Aphis craccivora [1]): 100% | mortality at 250 µg/mL (Aphis craccivora [2]): 100% | mortality at 500 µg/mL (Aphis craccivora [3]): 100%

CC(C)c1cccc(C(C)C)c1/N=N/C(=C1/NCCN1Cc1ccc(Cl)nc1)[N+](=O)[O-]
LC50 (Aphis craccivora [4]): 13.8 µM | mortality at 125 µg/mL (Aphis craccivora [1]): 100% | mortality at 250 µg/mL (Aphis craccivora [2]): 100% | mortality at 500 µg/mL (Aphis craccivora [3]): 100%

COc1ccc(/N=N/C(=C2/NCCN2Cc2ccc(Cl)nc2)[N+](=O)[O-])cc1
mortality at 500 µg/mL (Aphis craccivora [3]): 47.5%

O=[N+]([O-])/N=C1\NCCN1Cc1ccc(Cl)nc1 [IMIDACLOPRID]
LC50 (Aphis craccivora [4]): 35 µM | mortality at 125 µg/mL (Aphis craccivora [1]): 100% | mortality at 250 µg/mL (Aphis craccivora [2]): 100% | mortality at 500 µg/mL (Aphis craccivora [3]): 100%
